One assay concerns the target Calmodulin (Bos taurus) (UniProt P62157). Put plainly: Binding affinity to bovine brain calmodulin assessed as modification of electrophoretic mobility at 0.033 ug/mL after 1.5 hrs by SDS-PAGE in presence of calcium chloride. Put shortly:
(§1)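 Bovine brain and spinach calmodulin, 2 µg samples, pretreated 1.5 h at 30 °C with 1 mM CaCl2 and compound (0.033 µg/mL). Denaturing SDS-PAGE on 15% polyacrylamide gels in presence of Ca2+. Read-out is change in electrophoretic mobility relative to an untreated calmodulin lane.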

For another assay, the system named is Echinochloa crus-galli. Put plainly: Phytotoxicity against Echinochloa crus-galli assessed as inhibition of radicle elongation by petri dish bioassay. The class given is functional, organism-based. In a few lines: (§2)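 Petri dish germination and radicle elongation bioassay on seedlings at 28 °C. Pure compounds tested at 10, 50, 100 and 200 µg mL-1, with 2,4-D as positive control. IC50 derived by Probit analysis from percent radicle growth or germination inhibition; ANOVA (p < 0.05).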

For assay [1], the system named is Amaranthus hypochondriacus. The experiment in a line: Phytotoxicity against Amaranthus hypochondriacus assessed as inhibition of radicle elongation by petri dish bioassay. Type of assay: functional, organism-based. In a few lines: as §2
Assay [2] has as its target Calmodulin (Spinacia oleracea) (UniProt P04353). The experiment in a line: Binding affinity to spinach calmodulin assessed as modification of electrophoretic mobility at 0.033 ug/mL after 1.5 hrs by SDS-PAGE in presence of calcium chloride. Put shortly: as §1
Assay [3] concerns Lemna aequinoctialis. The experiment in a line: Phytotoxicity against Lemna paucicostata assessed as chlorophyll reduction at 25 uM after 3 days by ultraviolet spectroscopy relative to control. Type of assay: functional. To be noted: 72 h, read-out: GI. In a few lines:
(§3)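 Duckweed (Lemna) culture: 10 colonies of three fronds each in 3 mL half-strength Hunter's medium with compound, run 3 days. Afterwards plants are removed from medium, blotted and extracted overnight in the dark with 5 mL DMSO. Chlorophyll is expressed on fresh weight basis. Reduction is relative to culture-medium control, as means of three replicates ± standard deviation, with Student's unpaired t-test.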

Assay [4] has as its system Lemna aequinoctialis. Put plainly: Phytotoxicity against Lemna paucicostata assessed as chlorophyll reduction at 100 uM after 3 days by ultraviolet spectroscopy relative to control. The class given is functional. To be noted: 72 h, read-out: GI. In a few lines:
as §3

In assay [5] the test system is Lemna aequinoctialis. Put plainly: Phytotoxicity against Lemna paucicostata assessed as growth inhibition at 100 uM after 3 days relative to control. To be noted: 72 h, read-out: GI. The class given is functional. Put shortly: (§4)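 Lemna culture of 10 colonies, three fronds each, in 3 mL half-strength Hunter's medium containing compound for 3 days (72 h). Percent growth inhibition is versus culture-medium control, as means of three replicates ± standard deviation; significance by Student's unpaired t-test.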

Assay [6] has as its system Lemna aequinoctialis. Put plainly: Phytotoxicity against Lemna paucicostata assessed as growth inhibition at 25 uM after 3 days relative to control. Type of assay: functional. To be noted: 72 h, read-out: GI. Put shortly:
as §4

For assay [7], the system named is Lemna aequinoctialis. Put plainly: Phytotoxicity against Lemna paucicostata assessed as growth inhibition at 50 uM after 3 days relative to control. The class given is functional. To be noted: 72 h, read-out: GI. Put shortly:
as §4

Assay [8] concerns Lemna aequinoctialis. Put plainly: Phytotoxicity against Lemna paucicostata assessed as chlorophyll reduction at 50 uM after 3 days by ultraviolet spectroscopy relative to control. Type of assay: functional. To be noted: 72 h, read-out: GI. Put shortly:
as §3

For assay [9], the system named is Lemna aequinoctialis. The experiment in a line: Phytotoxicity against Lemna paucicostata assessed as chlorophyll reduction at 200 uM after 3 days by ultraviolet spectroscopy relative to control. Type of assay: functional. To be noted: 72 h, read-out: GI. Put shortly:
as §3

For assay [10], the system named is Lemna aequinoctialis. Put plainly: Phytotoxicity against Lemna paucicostata assessed as growth inhibition at 200 uM after 3 days relative to control. Type of assay: functional. To be noted: 72 h, read-out: GI. Put shortly:
as §4

In assay [11] the test system is Lemna aequinoctialis. Put plainly: Phytotoxicity against Lemna paucicostata assessed as growth inhibition at 12 uM after 3 days relative to control. Type of assay: functional. To be noted: 72 h, read-out: GI. Put shortly: as §4
Assay [12] deals with Lemna aequinoctialis. Put plainly: Phytotoxicity against Lemna paucicostata assessed as chlorophyll reduction at 12 uM after 3 days by ultraviolet spectroscopy relative to control. The class given is functional. To be noted: 72 h. Put shortly:
as §3

Molecules are shown by their SMILES. Active and inactive are the calls of the source. No cut-off for these calls is given here.

For orientation: IC50 means the concentration that inhibits the measured activity by half. In the case of `CCC(=O)O[C@@H]1c2c(ccc3ccc(=O)oc23)OC(C)(C)[C@@H]1OC(C)=O`, the result (on Calmodulin (Bos taurus); in assay [2]) was Active. Further, the IC50 in the assay with Echinochloa crus-galli was determined as 439 µM; in [1], 396 µM.

In the case of `CC1(C)Oc2ccc3ccc(=O)oc3c2C[C@H]1O` [(+)-LOMATIN], the result (at Calmodulin (Bos taurus); in assay [2]) was Active. The Activity result (in the assay with Echinochloa crus-galli; in [1]) was “Dose-dependent effect” each time. The IC50 in the assay on Echinochloa crus-galli stood at 296 µM; in assay [1], 344 µM.

Regarding `CC1(C)Oc2ccc3ccc(=O)oc3c2[C@@H](O)[C@H]1O`, the values for the IC50 (in the assay on Echinochloa crus-galli; in [1]) were 439 µM and 361 µM, respectively.

With `COc1c2c(cc3oc(C)cc(=O)c13)OC(C)(C)[C@H](O)C2`, the result (on Calmodulin (Bos taurus); in assay [2]) was Active. The Activity entry (in the assay on Echinochloa crus-galli; in [1]) was “Dose-dependent effect” each time. In addition, the values for the concentration for half-maximal inhibition (IC50) (in the assay on Echinochloa crus-galli; in assay [1]) were 461 µM and 383 µM, respectively.

For the compound `C/C=C(/C)C(=O)O[C@@H]1Cc2c(cc3oc(C)cc(=O)c3c2OC)OC1(C)C`, the result (at Calmodulin (Bos taurus); in [2]) was Active. Besides, the IC50 in the assay with Echinochloa crus-galli turned out to be 26.4 µM; in assay [1] it was 143 µM.

On to `COc1c2c(cc3oc(C)cc(=O)c13)OC(C)(C)[C@H](OC(=O)C(C)C)C2`, for which the outcome (at Calmodulin (Bos taurus); in assay [2]) was Active. Besides, the IC50 came out at 14.8 µM in the assay with Echinochloa crus-galli and 74.1 µM in [1].

In the case of `CO[C@H]1c2c(ccc3ccc(=O)oc23)OC(C)(C)[C@@H]1O`, the result (at Calmodulin (Bos taurus); in assay [2]) was Active. The Activity entry (in the assay with Echinochloa crus-galli; in assay [1]) was “Dose-dependent effect” each time. Further, the IC50 is 808 µM in the assay with Echinochloa crus-galli and 108 µM in assay [1].

With `C/C=C(/C)C(=O)O[C@@H]1[C@H](O)c2c(ccc3ccc(=O)oc23)OC1(C)C`, the result (on Calmodulin (Bos taurus); in [2]) was Active. Further, the results for the IC50 (with Echinochloa crus-galli; in assay [1]) were 155 µM and 262 µM, respectively.

Turning to `CO[C@@H]1c2c(ccc3ccc(=O)oc23)OC(C)(C)[C@@H]1O`, the result (on Calmodulin (Bos taurus); in [2]) was Active. For the same compound, the Activity entry (with Echinochloa crus-galli; in [1]) was “Dose-dependent effect” throughout. The IC50 with Echinochloa crus-galli was 6.19 µM; in assay [1], 325 µM.

For the compound `CC(C)C(=O)O[C@@H]1c2c(ccc3ccc(=O)oc23)OC(C)(C)[C@@H]1O`, the result (on Calmodulin (Bos taurus); in [2]) was Active. The results for the IC50 (in the assay with Echinochloa crus-galli; in assay [1]) were 595 µM and 189 µM, respectively.

Turning to `CC(C)C(=O)O[C@@H]1Cc2c(ccc3ccc(=O)oc23)OC1(C)C`, the inhibition of growth at 25 µM came to 20% with Lemna aequinoctialis [3] and 19.6% with Lemna aequinoctialis [6]. For the same compound, the inhibition of growth at 100 µM was 84.9% in the assay on Lemna aequinoctialis [4] and 58.8% with Lemna aequinoctialis [5]. The outcome (on Calmodulin (Bos taurus); in assay [2]) was Active. The IC50 in the assay on Echinochloa crus-galli amounted to 169 µM; in [1] it was 237 µM. The values for the inhibition of growth at 50 µM in the assay with Lemna aequinoctialis [7] and in the assay with Lemna aequinoctialis [8] were 23.5% and 54.3%, respectively. Moreover, the inhibition of growth at 200 µM with Lemna aequinoctialis [9] was 87.4%; with Lemna aequinoctialis [10], 100%.

With `CC(=O)O[C@@H]1[C@H](OC(=O)C(C)C)c2c(ccc3ccc(=O)oc23)OC1(C)C` [SERAVSHANIN], the result (at Calmodulin (Bos taurus); in assay [2]) was Active. The IC50 with Echinochloa crus-galli came out at 162 µM; in [1], 402 µM.

On to `C/C=C(/C)C(=O)O[C@@H]1Cc2c(ccc3ccc(=O)oc23)OC1(C)C` [JATAMANSIN], for which the inhibition of growth at 25 µM in the assay with Lemna aequinoctialis [3] is 4.37%; in the assay with Lemna aequinoctialis [6] it was 37.5%. Besides, the inhibition of growth at 100 µM is 40.3% in the assay on Lemna aequinoctialis [4] and 100% with Lemna aequinoctialis [5]. For the same compound, the outcome (on Calmodulin (Bos taurus); in assay [2]) was Active. The values for the IC50 (in the assay with Echinochloa crus-galli; in assay [1]) were 863 µM and 260 µM, respectively. For the same compound, the inhibition of growth at 50 µM in the assay on Lemna aequinoctialis [7] amounted to 47.6%; with Lemna aequinoctialis [8] it was 12.8%. Further, in the assay with Lemna aequinoctialis [11], the inhibition of growth at 12 µM was determined as 15.3%. Besides, in the assay with Lemna aequinoctialis [12], the chlorophyll reduction at 12 µM came to 5.94%.
